Calls of active or inactive are those of the source. The calls are words filed in the database; no cut-off is given here.

One test concerns Staphylococcus aureus. The test is described as follows: Antimicrobial activity against Staphylococcus aureus isolate 1 with AMC-AMP-CIP-ERY-GEN-OXA-RIF resistance phenotype at bactericidal concentration within 30 mins. The format is functional, organism-based. A digest of the protocol: (§1)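 Time-kill in 10 mM sodium phosphate buffer, pH 7.4: 1 × 10^7 CFU/ml mid-log clinical isolate (10 μl) exposed at 37°C to peptide at the 1.5-h bactericidal concentration or twofold that, in 100 μl. Samples taken from 2 min onward, plated on tryptone soy agar, CFU counted after 24 h at 37°C. Killing taken as ≥3 log10 CFU/ml drop.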

In test [1] the test system is Enterococcus faecium. The test is described as follows: Bactericidal activity against Enterococcus faecium isolate 5 with AMP-AMC-CIP-CLI-ERY-GEN-KAN-LVX-SXT-TEC-VAN resistance phenotype assessed as concentration required for >= 3 log10 CFU/ml reduction in viable bacteria in sodium phosphate buffer at pH 7.4 after 1.5 hrs by liquid microdilution assay. The format is functional. A digest of the protocol: (§2)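 Clinical multidrug-resistant isolates grown to mid-log in tryptone soy broth and stored frozen. Exponential cells resuspended in 10 mM sodium phosphate buffer, pH 7.4, at 1 × 10^7 CFU/ml; 10 μl incubated with graded peptide concentrations in 100 μl at 37°C for 1.5 h. Plated on tryptone soy agar, CFU read after 24 h at 37°C. Peptide stocks in 20% ethanol.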

Test [2] relates to Enterococcus faecium. The test is described as follows: Bactericidal activity against Enterococcus faecium isolate 3 with AMP-CIP-CTX-ERY-GEN-LVX-SXT-TEC-VAN resistance phenotype assessed as concentration required for >= 3 log10 CFU/ml reduction in viable bacteria in sodium phosphate buffer at pH 7.4 after 1.5 hrs by liquid microdilution assay. The format is functional. The gist of the method:
as §2

Test [3] deals with Acinetobacter baumannii. The test is described as follows: Bactericidal activity against Acinetobacter baumannii isolate 3 with AMP-AMC-CFZ-CIP-IPM-SXT-TET-TOB resistance phenotype assessed as concentration required for >= 3 log10 CFU/ml reduction in viable bacteria in 20% heat-inactivated human serum after 1.5 hrs by liquid microdilution assay. The format is functional. A digest of the protocol: (§3)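 The buffer microdilution kill assay (1 × 10^7 CFU/ml mid-log cells, 10 μl in 100 μl, 37°C, 1.5 h, CFU on tryptone soy agar after 24 h) with serum added to 20% or 40% final. Serum was pooled from five healthy donors, clotted at room temperature, spun at 300 × g and heat-inactivated at 56°C for 30 min.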

Test [4] relates to Enterococcus faecium. The test is described as follows: Bactericidal activity against Enterococcus faecium isolate 3 with AMP-CIP-CTX-ERY-GEN-LVX-SXT-TEC-VAN resistance phenotype assessed as concentration required for >= 3 log10 CFU/ml reduction in viable bacteria in 20% heat-inactivated human serum after 1.5 hrs by liquid microdilution assay. The format is functional. A digest of the protocol: as §3

In test [5] the test system is Acinetobacter baumannii. The test is described as follows: Bactericidal activity against Acinetobacter baumannii isolate 3 with AMP-AMC-CFZ-CIP-IPM-SXT-TET-TOB resistance phenotype assessed as concentration required for >= 3 log10 CFU/ml reduction in viable bacteria in sodium phosphate buffer at pH 7.4 after 1.5 hrs by liquid microdilution assay. The format is functional. A digest of the protocol:
as §2

The subject of test [6] is Enterococcus faecium. In words: Antimicrobial activity against Enterococcus faecium isolate 3 with AMP-CIP-CTX-ERY-GEN-LVX-SXT-TEC-VAN resistance phenotype assessed as time to kill at twofold the bactericidal concentration. The format is functional, organism-based. The gist of the method:
as §1

Test [7] relates to Enterococcus faecium. The test is described as follows: Antimicrobial activity against Enterococcus faecium isolate 3 with AMP-CIP-CTX-ERY-GEN-LVX-SXT-TEC-VAN resistance phenotype at bactericidal concentration within 30 mins. The format is functional, organism-based. The gist of the method:
as §1

Test [8] has as its system Pseudomonas aeruginosa. In words: Bactericidal activity against Pseudomonas aeruginosa isolate 1 with AMP-CFZ-CIP-CTX-CXM-GEN-LVX-SXT-TET resistance phenotype assessed as concentration required for >= 3 log10 CFU/ml reduction in viable bacteria in sodium phosphate buffer at pH 7.4 after 1.5 hrs by liquid microdilution assay. The format is functional. A digest of the protocol:
as §2

In test [9] the test system is Stenotrophomonas maltophilia. The test is described as follows: Bactericidal activity against Stenotrophomonas maltophilia isolate 2 with AMK-CIP-CTX-IPM-MEM-SAM-TZP resistance phenotype assessed as concentration required for >= 3 log10 CFU/ml reduction in viable bacteria in 40% heat-inactivated human serum after 1.5 hrs by liquid microdilution assay. The format is functional. A digest of the protocol:
as §3

The subject of test [10] is Pseudomonas aeruginosa. The test is described as follows: Bactericidal activity against Pseudomonas aeruginosa isolate 1 with AMP-CFZ-CIP-CTX-CXM-GEN-LVX-SXT-TET resistance phenotype assessed as concentration required for >= 3 log10 CFU/ml reduction in viable bacteria in 20% heat-inactivated human serum after 1.5 hrs by liquid microdilution assay. The format is functional. A digest of the protocol: as §3

Consider H-GIFSKLAGKKLKNLLISG-NH2, for which the result in the test with Staphylococcus aureus, with Enterococcus faecium [6] and in the test on Enterococcus faecium [7] was inactive. Further, the Activity was 2 µM in the test with Enterococcus faecium [1]; 2 µM in the test with Enterococcus faecium [2]; 16 µM with Acinetobacter baumannii [3]; 32 µM with Enterococcus faecium [4]; 1 µM in the test with Acinetobacter baumannii [5]; 1 µM in the test on Pseudomonas aeruginosa [8]. Further, the Activity in [9] turned out to be 16 µM; in the test on Pseudomonas aeruginosa [10] it was 4 µM.

The record behind these values is ChEMBL document CHEMBL1151458, “Comparative analysis of the bactericidal activities of amphibian peptide analogues against multidrug-resistant nosocomial bacterial strains” (2008).
